According to ChEMBL document CHEMBL3046965, “Synthesis and quantitative structure-antifungal activity relationships of clovane derivatives against Botrytis cinerea” (2009):

Experiments:
Format in all cases: functional
Conditions in all cases: UCA 992, 144 h
Botrytis cinerea [1] = test: Antifungal activity against Botryotinia fuckeliana UCA 992 assessed as inhibition of radial growth at 50 ug/mL after 6 days relative to control
Summary of the method: (§1)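 Radial growth assay on glucose-malt-peptone-agar (61 g/L, pH 6.5-7.0). Compounds dissolved in EtOH, giving 50-200 mg L-1 final in the medium, with equal EtOH in control and treated plates. A 5 mm mycelial disk from an actively growing culture was placed at the plate centre and radial growth followed for 6 days. % inhibition = 100 - [(treated growth/control growth) × 100]. At least three independent experiments, each in triplicate, ± SD.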

Botrytis cinerea [2] = test: Antifungal activity against Botryotinia fuckeliana UCA 992 assessed as inhibition of radial growth at 200 ug/mL after 6 days relative to control; summary of the method: as §1
Botrytis cinerea [3] = test: Antifungal activity against Botryotinia fuckeliana UCA 992 assessed as inhibition of radial growth at 100 ug/mL after 6 days relative to control; summary of the method: as §1

## CC1(C)C[C@H](O)[C@]23CC[C@H](O)[C@@](C)(CC[C@@H]12)C3
Botrytis cinerea [1]
  inhibition at 50 µg/mL: 21%
Botrytis cinerea [2]
  inhibition at 200 µg/mL: 30%
Botrytis cinerea [3]
  inhibition at 100 µg/mL: 24%

## CO[C@H]1CC(C)(C)[C@@H]2CC[C@@]3(C)C[C@]12CCC3=O
Botrytis cinerea [1]
  inhibition at 50 µg/mL: 17%
Botrytis cinerea [2]
  inhibition at 200 µg/mL: 76%
Botrytis cinerea [3]
  inhibition at 100 µg/mL: 42%

## CC1(C)CC(=O)[C@]23CCC(=O)[C@@](C)(CC[C@@H]12)C3
Botrytis cinerea [1]
  inhibition at 50 µg/mL: 21%
Botrytis cinerea [2]
  inhibition at 200 µg/mL: 36%
Botrytis cinerea [3]
  inhibition at 100 µg/mL: 25%

## CO[C@H]1CC(C)(C)[C@@H]2CC[C@@]3(CO)C[C@]12CC[C@H]3O
Botrytis cinerea [1]
  inhibition at 50 µg/mL: 2%
Botrytis cinerea [2]
  inhibition at 200 µg/mL: 24%
Botrytis cinerea [3]
  inhibition at 100 µg/mL: 9%

## CO[C@H]1CC(C)(C)[C@@H]2CC[C@@]3(C)C[C@]12CC[C@@H]3O
Botrytis cinerea [1]
  inhibition at 50 µg/mL: 29%
Botrytis cinerea [2]
  inhibition at 200 µg/mL: 65%
Botrytis cinerea [3]
  inhibition at 100 µg/mL: 43%

## C=CCO[C@H]1CC(C)(C)[C@@H]2CC[C@@]3(C)C[C@]12CC[C@H]3O
Botrytis cinerea [1]
  inhibition at 50 µg/mL: 63%
Botrytis cinerea [2]
  inhibition at 200 µg/mL: 82%
Botrytis cinerea [3]
  inhibition at 100 µg/mL: 72%

## CC1(C)C[C@H](OCCN)[C@]23CC[C@@H](O)[C@@](C)(CC[C@@H]12)C3
Botrytis cinerea [1]
  inhibition at 50 µg/mL: 50%
Botrytis cinerea [2]
  inhibition at 200 µg/mL: 97%
Botrytis cinerea [3]
  inhibition at 100 µg/mL: 82%

## CC1(C)C[C@H](OCCCl)[C@]23CC[C@@H](O)[C@@](C)(CC[C@@H]12)C3
Botrytis cinerea [1]
  inhibition at 50 µg/mL: 56%
Botrytis cinerea [2]
  inhibition at 200 µg/mL: 66%
Botrytis cinerea [3]
  inhibition at 100 µg/mL: 64%

## CC1(C)C[C@H](OCCBr)[C@]23CC[C@@H](O)[C@@](C)(CC[C@@H]12)C3
Botrytis cinerea [1]
  inhibition at 50 µg/mL: 68%
Botrytis cinerea [2]
  inhibition at 200 µg/mL: 77%
Botrytis cinerea [3]
  inhibition at 100 µg/mL: 73%

## CC1(C)C[C@H](OCCI)[C@]23CC[C@@H](O)[C@@](C)(CC[C@@H]12)C3
Botrytis cinerea [1]
  inhibition at 50 µg/mL: 65%
Botrytis cinerea [2]
  inhibition at 200 µg/mL: 70%
Botrytis cinerea [3]
  inhibition at 100 µg/mL: 67%

## CC1(C)C[C@H](OCCS)[C@]23CC[C@@H](O)[C@@](C)(CC[C@@H]12)C3
Botrytis cinerea [1]
  inhibition at 50 µg/mL: 27%
Botrytis cinerea [2]
  inhibition at 200 µg/mL: 28%
Botrytis cinerea [3]
  inhibition at 100 µg/mL: 27%

## CC1(C)C[C@H](OCC[N+](=O)[O-])[C@]23CC[C@@H](O)[C@@](C)(CC[C@@H]12)C3
Botrytis cinerea [1]
  inhibition at 50 µg/mL: 80%
Botrytis cinerea [2]
  inhibition at 200 µg/mL: 90%
Botrytis cinerea [3]
  inhibition at 100 µg/mL: 86%

## CC1(C)C[C@H](OCCO)[C@]23CC[C@@H](O)[C@@](C)(CC[C@@H]12)C3
Botrytis cinerea [1]
  inhibition at 50 µg/mL: 48%
Botrytis cinerea [2]
  inhibition at 200 µg/mL: 60%
Botrytis cinerea [3]
  inhibition at 100 µg/mL: 54%

## CC1(C)C[C@H](OCCn2ccnc2)[C@]23CC[C@@H](O)[C@@](C)(CC[C@@H]12)C3
Botrytis cinerea [1]
  inhibition at 50 µg/mL: 67%
Botrytis cinerea [2]
  inhibition at 200 µg/mL: 98%
Botrytis cinerea [3]
  inhibition at 100 µg/mL: 84%

## CC1(C)C[C@H](OCCOc2ccc([N+](=O)[O-])cc2)[C@]23CC[C@@H](O)[C@@](C)(CC[C@@H]12)C3
Botrytis cinerea [1]
  inhibition at 50 µg/mL: 76%
Botrytis cinerea [2]
  inhibition at 200 µg/mL: 81%
Botrytis cinerea [3]
  inhibition at 100 µg/mL: 79%

## CC1(C)C[C@H](OCCSC(=N)N)[C@]23CC[C@@H](O)[C@@](C)(CC[C@@H]12)C3
Botrytis cinerea [1]
  inhibition at 50 µg/mL: 70%
Botrytis cinerea [2]
  inhibition at 200 µg/mL: 97%
Botrytis cinerea [3]
  inhibition at 100 µg/mL: 83%

## CC1(C)C[C@H](OCCSc2ccccc2)[C@]23CC[C@@H](O)[C@@](C)(CC[C@@H]12)C3
Botrytis cinerea [1]
  inhibition at 50 µg/mL: 6%
Botrytis cinerea [2]
  inhibition at 200 µg/mL: 24%
Botrytis cinerea [3]
  inhibition at 100 µg/mL: 12%

## CC1(C)C[C@H](OCCn2cncn2)[C@]23CC[C@@H](O)[C@@](C)(CC[C@@H]12)C3
Botrytis cinerea [1]
  inhibition at 50 µg/mL: 34%
Botrytis cinerea [2]
  inhibition at 200 µg/mL: 86%
Botrytis cinerea [3]
  inhibition at 100 µg/mL: 57%

## CC(C)(C)O[C@H]1CC(C)(C)[C@@H]2CC[C@@]3(C)C[C@]12CC[C@H]3O
Botrytis cinerea [1]
  inhibition at 50 µg/mL: 59%
Botrytis cinerea [2]
  inhibition at 200 µg/mL: 78%
Botrytis cinerea [3]
  inhibition at 100 µg/mL: 66%

## CC1(C)C[C@H](SCCS)[C@]23CC[C@@H](O)[C@@](C)(CC[C@@H]12)C3
Botrytis cinerea [1]
  inhibition at 50 µg/mL: 32%
Botrytis cinerea [2]
  inhibition at 200 µg/mL: 38%
Botrytis cinerea [3]
  inhibition at 100 µg/mL: 34%

## CC1(C)C[C@H](OCCN2C(=O)c3ccccc3C2=O)[C@]23CC[C@@H](O)[C@@](C)(CC[C@@H]12)C3
Botrytis cinerea [1]
  inhibition at 50 µg/mL: 50%
Botrytis cinerea [2]
  inhibition at 200 µg/mL: 60%
Botrytis cinerea [3]
  inhibition at 100 µg/mL: 55%

## CO[C@H]1CC(C)(C)[C@@H]2CC[C@@]3(C)C[C@]12CC[C@H]3O [2BETA-METHOXYCLOVAN-9ALPHA-OL]
Botrytis cinerea [1]
  inhibition at 50 µg/mL: 49%
Botrytis cinerea [2]
  inhibition at 200 µg/mL: 83%
Botrytis cinerea [3]
  inhibition at 100 µg/mL: 60%

## CC1(C)C[C@H](O)[C@]23CC[C@@H](O)[C@@](C)(CC[C@@H]12)C3 [CLOVANEDIOL]
Botrytis cinerea [1]
  inhibition at 50 µg/mL: 36%
Botrytis cinerea [2]
  inhibition at 200 µg/mL: 63%
Botrytis cinerea [3]
  inhibition at 100 µg/mL: 50%
